Screens: PubChem, several laboratories
Most compounds without a hit are left out; they make up all but 2.3% or so of the library.
TRPC4 act: activators of mouse TRPC4 channel | B-score at 10 µM | AID 2237 | HEK293 TRPC4beta/mu-opioid, Fluo4 calcium fluorescence; hits give high values | Q9QUQ5 | actives 0.49% (n = 310,000);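 active = B-score above 5 SD of library B-scores, and initial fluorescence ratio not above library mean plus 5 SD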;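 also: positive B-score marks a calcium rise read as TRPC4 activation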
Target sequence (Q9QUQ5 whole entry, looked up): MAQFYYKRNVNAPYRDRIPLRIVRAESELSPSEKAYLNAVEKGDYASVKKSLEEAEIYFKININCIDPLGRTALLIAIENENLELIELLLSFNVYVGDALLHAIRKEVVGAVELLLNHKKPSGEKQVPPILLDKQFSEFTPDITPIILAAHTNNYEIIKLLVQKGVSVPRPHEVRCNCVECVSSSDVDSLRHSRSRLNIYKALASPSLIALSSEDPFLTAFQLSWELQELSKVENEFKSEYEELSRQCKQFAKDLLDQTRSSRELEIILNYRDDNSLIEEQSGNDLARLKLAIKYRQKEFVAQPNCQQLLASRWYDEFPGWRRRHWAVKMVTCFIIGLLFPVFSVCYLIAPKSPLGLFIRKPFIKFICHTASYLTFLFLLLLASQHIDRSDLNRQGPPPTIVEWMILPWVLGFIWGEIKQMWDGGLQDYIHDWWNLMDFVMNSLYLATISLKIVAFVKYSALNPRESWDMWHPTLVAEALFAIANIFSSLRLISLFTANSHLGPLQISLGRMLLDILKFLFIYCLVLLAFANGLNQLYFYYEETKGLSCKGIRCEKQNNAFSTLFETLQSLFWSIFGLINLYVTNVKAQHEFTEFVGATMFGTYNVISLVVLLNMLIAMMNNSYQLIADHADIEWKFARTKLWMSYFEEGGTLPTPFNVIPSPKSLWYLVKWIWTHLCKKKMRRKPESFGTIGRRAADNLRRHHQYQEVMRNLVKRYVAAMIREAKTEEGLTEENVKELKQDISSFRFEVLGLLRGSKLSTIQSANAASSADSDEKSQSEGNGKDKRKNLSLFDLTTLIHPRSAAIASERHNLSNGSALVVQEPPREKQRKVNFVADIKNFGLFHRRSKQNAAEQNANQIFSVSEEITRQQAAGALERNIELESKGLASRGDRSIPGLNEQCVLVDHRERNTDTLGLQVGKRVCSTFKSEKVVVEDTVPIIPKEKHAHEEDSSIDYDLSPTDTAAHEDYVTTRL
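Test system: HEK293 cells stably co-expressing mouse TRPC4beta and mu-opioid receptor | Schedule: Fluo4 dye loading 45 min at room temperature, 110 s recording | Measured by: Kinetic Fluo4 calcium fluorescence, 5 s baseline at 1 Hz | Evaluation: B score of integrated ratio | Controls: Buffer (low) and maximal DAMGO (high)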
TRPC4 block: blocks the mouse TRPC4 cation channel; B-score at 10 µM; Q9QUQ5; actives 0.39% (n = 300,000); HEK293 TRPC4beta/mu-opioid, DAMGO-evoked Fluo4 calcium flux; hits give low values;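 active = B-score over 3 SD under the library average, no early fluorescence shift, positive overall ratio signal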
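material = TRPC4beta/mu-opioid receptor HEK293 cell line | probe or stimulus = sequential submaximal and maximal DAMGO stimulation | compound dosing = one concentration per compound | measured by = Fluo4 Ca2+ flux fluorescence | evaluation = integrated fluorescence ratio relative to baseline, converted to per-well B score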
Yeast superoxide: yeast age-related superoxide inhibition as caloric restriction mimetic | actives 0.18% (n = 330,000) | S. cerevisiae aged cells, superoxide DHE fluorescence; hits give low values | superoxide response (% of plate mean), % at 10 µM;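 active = superoxide response under a set limit, about three screen SD below normal, cut at about 65% in these data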;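 also: yeast aged for seven days with compound at 30 °C before DHE staining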
TRPC6 act: activators of mouse TRPC6 channel | HEK293-TRPC6 membrane potential dye fluorescence; hits give high values | B-score at 10 µM | actives 0.13% (n = 310,000) | AID 2550;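 active = B-score of the integrated fluorescence ratio above library mean plus 3 SD, and starting fluorescence ratio within library mean plus 5 SD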;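 also: higher score means more depolarization so channel activation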
TRPC4 PAM: allosteric potentiators of mouse TRPC4 channel. Q9QUQ5. HEK293 TRPC4beta/mu-opioid, DAMGO EC20, Fluo-4 Ca2+ flux; hits give high values. B-score at 10 µM. actives 0.42% (n = 310,000). AID 2227;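 active = B-score of calcium response area above 5 SD of library B-scores, with initial fluorescence ratio within 5 SD of library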
TRPC6 inh: inhibitors of mouse TRPC6 channel | Q61143 | HEK293-TRPC6, membrane potential dye, ACh-evoked depolarization; hits give low values | B-score at 10 µM | actives 1.1% (n = 310,000);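 active = B-score under library mean minus 3 SD, initial fluorescence not abnormally high, positive integrated signal ratio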;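 also: B-score derived from integrated fluorescence ratio over the kinetic read; more negative B-score means stronger inhibition of depolarization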
TRPC4 sel inh 2: second selectivity test of TRPC6 inhibitors: effect on mouse TRPC4; HEK293 TRPC4/MOR, membrane potential dye fluorescence; channel activated by saturating DAMGO dose; shares compounds with TRPC6 inh; actives 42% (n = 920); inhibition, % at 10 µM; AID 2776;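 active = compounds whose fluorescence signal differed from control wells by over 3 SD, either direction, in both duplicate plates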
TRPC4 spec: selectivity of TRPC6 inhibitors: effect on mouse TRPC4 | AID 2777 | actives 61% (n = 920) | activity change, negative = inhibition, % at 10 µM | shares compounds with TRPC6 inh | HEK293 TRPC4/mu-opioid, membrane potential fluorescence;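 active = rise or fall in signal beyond 3 SD of buffer-only wells in both replicate plates, either sign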;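 also: integrated kinetic ratio of fluorescence range over baseline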
HEK293 MPD ctr 2-1: parental HEK293 nonspecific activity of TRPC6 inhibitors, second screen; shares compounds with TRPC6 inh; parental HEK293 membrane potential dye fluorescence; maximal acetylcholine challenge after compound addition; signal change vs control, % at 10 µM; actives 31% (n = 920); AID 2779;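 active = membrane potential signal moving either way by over 3 SD of the maximum-effect control, in both duplicate plates, meaning non-specific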
HEK293 MPD ctr-1: checks TRPC6 inhibitor effects in parental HEK293 cells. shares compounds with TRPC6 inh. parental HEK293 membrane potential dye fluorescence. membrane potential signal change, % at 10 µM. actives 60% (n = 920);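 active = membrane potential signal shifting up or down by more than 3 SD of buffer-only wells, on both duplicate plates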
HEK293 MPD ctr-2: checks TRPC6 modulator effects in parental HEK293 cells. membrane potential dye fluorescence. membrane potential signal change, % at 10 µM. actives 51% (n = 2,400). AID 488924. shares compounds with TRPC6 inh;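 active = membrane potential signal moves up or down beyond 5 SD from buffer-only wells, on both duplicate plates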
HEK293 MPD ctr 2-2: second counter-screen for TRPC6 modulators: effect in parental HEK293 cells; inhibition, % at 10 µM; actives 14% (n = 2,400); membrane potential dye fluorescence; after compound, maximal acetylcholine stimulation; shares compounds with TRPC6 inh; AID 488926;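 active = membrane potential signal drops by more than 5 SD from the mean control signal, in both duplicate plates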
TRPC4/MOR mod: tests whether TRPC6 modulators also affect mouse TRPC4. shares compounds with TRPC6 inh. actives 69% (n = 2,400). percent change from control (negative = decrease, positive = increase), % at 10 µM. AID 488927. HEK293 TRPC4/mu-opioid, membrane potential fluorescence;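 active = membrane potential signal moved up or down beyond 5 SD of buffer control wells, in both duplicate plates, actives on both sides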
TRPC4/MOR inh 2: mouse TRPC4 off-target activity of TRPC6 modulators, second screen | AID 488928 | shares compounds with TRPC6 inh | HEK293 TRPC4/mu-opioid, membrane potential dye fluorescence; stimulated with maximal-effect DAMGO | inhibition, % at 10 µM | actives 55% (n = 2,400);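 active = drop in membrane potential signal beyond 5 SD of the control wells in both duplicate plates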;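 also: TRPC4 counter screen for TRPC6 hits run under conditions tuned for TRPC6 not TRPC4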
TRPC6 block conf: mouse TRPC6 inhibitor confirmation | shares compounds with TRPC6 inh | HEK293-TRPC6, membrane potential dye, ACh-evoked depolarization | inhibition, % at 10 µM | actives 43% (n = 3,300) | AID 488960;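 active = fluorescence ratio falls more than 5 SD below the full-stimulation control mean, in both duplicate runs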;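 also: integrated fluorescence ratio of peak minus minimum over baseline after agonist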
TRPC6 act conf: confirmation of mouse TRPC6 activators; shares compounds with TRPC6 inh; HEK293-TRPC6 membrane potential dye fluorescence, FDSS; activation, % at 10 µM; actives 11% (n = 2,800); AID 488961;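 active = ratio signal rise beyond 5 SD above unstimulated control wells' mean, seen in both duplicate runs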
Hits are given with their value; n = inactive; x = not tested or not shown; + = active, no number.

SMILES	TRPC4 act	TRPC4 block	Yeast superoxide	TRPC6 act	TRPC4 PAM	TRPC6 inh	HEK293 MPD ctr-2	HEK293 MPD ctr 2-2	TRPC4/MOR mod	TRPC4/MOR inh 2	TRPC6 block conf	TRPC6 act conf	others
COc1ccc(Br)c(C(=O)NCC2CCCCC2)c1	n	n	n	n	n	-5.2	n	n	44%	54%	n	x
CCN(CC)c1ccc(/C=N/Nc2nc3ccccc3[nH]2)cc1	n	n	x	n	n	-7.7	x	x	x	x	n	n	TRPC4 sel inh 2=43%;TRPC4 spec=-18%;HEK293 MPD ctr 2-1=n;HEK293 MPD ctr-1=-235%
COC(=O)C(NC(=O)c1ccc(C)cc1)(Nc1cccc(C)n1)C(F)(F)F (stereo not given)	n	n	n	n	n	-7.2	x	x	x	x	63%	x	TRPC4 sel inh 2=n;TRPC4 spec=n;HEK293 MPD ctr 2-1=n;HEK293 MPD ctr-1=n
Cc1ccc(OCCCC(=O)Nc2nc3ccccc3[nH]2)cc1	n	n	n	n	n	-7	n	n	n	n	n	n
CCOc1ccccc1NC(=O)CCC(=O)Nc1nnc(C2CCCCC2)s1	n	n	n	n	n	n	x	x	x	x	x	x
COc1ccc(NCc2nnc(SCC(=O)Nc3cccc(C)c3)o2)cc1	n	n	n	n	n	-6.3	n	n	n	n	n	n
CC(C)CC[n+]1ccccc1/C=C/c1ccc(N(C)C)cc1	66	n	n	n	n	-5.8	719.0%	113.0%	115.0%	n	68.0%	x
COCC(C)n1c(C)cc(C(=O)COC(=O)CN=C2NS(=O)(=O)c3ccccc32)c1C (stereo not given)	n	n	n	n	n	n	x	x	x	x	x	x
CCOC(=O)c1c(CSc2cccs2)n(C)c2cc(Br)c(O)c(CN(C)C)c12	n	n	n	n	n	-6.38	n	n	n	71.5%	54.5%	n
Cc1ccc(OS(=O)(=O)c2c(C)nn(C)c2Cl)c(C)c1	n	n	n	n	n	-6.5	n	n	n	n	72%	n
CCc1ccc(CN(C)CC(=O)Nc2sccc2C#N)cc1	n	n	n	n	n	n	x	x	x	x	x	x
CCC(C)(C)NC(=O)C(c1ccc(C)o1)N(Cc1cccs1)C(=O)Cn1nnc2ccccc21 (stereo not given)	n	n	n	15	n	n	342%	n	80%	n	n	99%
Cc1ccc(N2C(=O)CSC2c2c(F)cccc2Cl)cc1 (stereo not given)	n	n	n	n	n	-12	x	x	x	x	84%	n	TRPC4 sel inh 2=n;TRPC4 spec=n;HEK293 MPD ctr 2-1=-26%;HEK293 MPD ctr-1=n
Cc1cc(C)n(-c2ccc(F)cc2)c(=O)c1C#N	n	n	n	n	n	n	x	x	x	x	x	x
Cn1c(-c2ccc3c(c2)OCO3)cnc1NCc1cccc(Cl)c1	n	n	n	n	n	-7.86	x	x	x	x	n	n	TRPC4 sel inh 2=46.0%;TRPC4 spec=n;HEK293 MPD ctr 2-1=n;HEK293 MPD ctr-1=n
Cc1ccc2[nH]c(C)c(/C=C/c3cc[n+](C)cc3)c2c1	n	n	n	n	n	n	x	x	x	x	x	x
Cc1nc(N2CCCCC2)sc1C(=O)c1cccc([N+](=O)[O-])c1	n	n	n	n	n	-5.8	n	n	n	n	n	n
CNC(=O)N(O)C1N(/N=C/c2cc(Br)ccc2O)C(=S)SC1(C)C (stereo not given)	n	n	n	n	n	-6.71	x	x	x	x	n	n	TRPC4 sel inh 2=n;TRPC4 spec=-12.3%;HEK293 MPD ctr 2-1=n;HEK293 MPD ctr-1=-212.0%
O=C(C[n+]1ccccc1)Nc1cc(C(F)(F)F)ccc1Cl	n	n	n	n	n	n	x	x	x	x	x	x
CC1(C)Cc2ccccc2C(COc2ccccc2)=N1	n	n	n	n	n	n	x	x	x	x	x	x
CC(=O)Nc1ccc(NC(=O)CSc2nnc(-c3ccco3)o2)cc1	n	n	n	n	n	n	x	x	x	x	x	x
CC(=O)N1CCN(Cc2nc(C(c3ccccc3)c3ccccc3)no2)CC1	n	n	n	n	n	n	x	x	x	x	x	x
CC[n+]1c(/C=C(\C)SC)sc2ccccc21	n	n	n	n	n	-10	-262%	82%	-42%	58%	56%	n
CCOC(=O)Cn1c(=N)n(CCOc2ccc(Br)cc2)c2ccccc21	n	n	n	n	n	-7.7	x	x	x	x	55%	n	TRPC4 sel inh 2=44%;TRPC4 spec=0.5%;HEK293 MPD ctr 2-1=n;HEK293 MPD ctr-1=3.0%
CC(=O)c1cnc(Nc2nc(C)c3ccccc3n2)nc1C	n	n	n	n	n	n	x	x	x	x	x	x
Cc1nc2cc(C(F)(F)F)ccc2n1C1CCN(CC(=O)N2CCOCC2)CC1	n	n	n	n	n	-5.2	n	n	n	n	n	n
NC(=O)c1c(NC(=O)c2ccc(S(=O)(=O)N3CCOCC3)cc2)sc2c1CCCCC2	n	n	n	n	n	n	x	x	x	x	x	x
Nc1nnc(COc2ccc(Br)cc2Br)s1	n	n	n	n	n	n	x	x	x	x	x	x
COc1ccccc1NC(=O)COc1ccc(Br)cc1CO	n	n	n	n	n	n	x	x	x	x	x	x
C[n+]1ccc(/C=C/c2ccc(Br)cc2)cc1	n	n	n	n	n	-5.2	-78%	n	n	36%	n	n
